In ChEMBL document CHEMBL5136962, “Synthesis and immunological evaluation of N-acyl modified Globo H derivatives as anticancer vaccine candidates” (RSC Med Chem, 2021):
Activity calls are given as the source filed them.

Tests used:
Globohexaosylceramide = experiment: Binding affinity to globo H antigen in human MCF7 cells using mouse sera induced by compound immunization and 14 days post fourth vaccination measured after 30 mins by FITC-conjugated antibody based flow cytometry; type: cell-based; settings: time 14.0 day
Method in brief: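 Immune sera from vaccinated mice were incubated with Globo H-positive MCF-7 human breast cancer cells. Binding of serum antibodies to the cells was measured by flow cytometry.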

Mus musculus [1] = experiment: Induction of antigen-specific immunogenicity in pathogen free Balb/c mouse assessed as increase in IgG1 antibody titer production against native Globo H antigen at 2 ug, IM administered 4 times at biweekly interval measured 14 days post fourth vaccination in presence of 2 ug glycolipid adjuvant C34 by ELISA; type: functional, organism-based; settings: dose 2.0 µg, time 14.0 day
Method in brief: (§1)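 Six female Balb/c mice per group received CRM197 glycoconjugate (2 μg carbohydrate antigen) with C34 adjuvant (2 μg) intramuscularly, four times at two-week intervals. Pooled group sera were tested for IgG subclasses by ELISA on plates coated with the unmodified Globo H–BSA conjugate (G0-BSA).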

Mus musculus [2] = experiment: Induction of antigen-specific immunogenicity in pathogen free Balb/c mouse assessed as increase in IgG1 antibody titer production against modified Globo H antigen at 2 ug, IM administered 4 times at biweekly interval measured 14 days post fourth vaccination in presence of 2 ug glycolipid adjuvant C34 by ELISA; type: functional, organism-based; settings: dose 2.0 µg, time 14.0 day
Mus musculus [3] = experiment: Induction of antigen-specific immunogenicity in pathogen free Balb/c mouse assessed as increase in IgG1 antibody titer production against native Globo H antigen at 2 ug, IM administered 4 times at biweekly interval measured 13 days post third vaccination in presence of 2 ug glycolipid adjuvant C34 by ELISA; type: functional, organism-based; settings: dose 2.0 µg, time 13.0 day; method in brief: as §1
MCF7 = experiment: Induction of complement-dependent cytotoxicity against human MCF7 cells assessed as increase in cell lysis using mouse sera induced by compound immunization and 14 days post fourth vaccination measured after 1 hr by LDH release assay; type: functional, cell-based; settings: time 14.0 day
Method in brief: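 Complement-dependent cytotoxicity on MCF-7 cells used pooled sera collected after the 4th vaccination, diluted 1:10. Percent lysis was read by LDH release, with three wells per measurement. Values are mean ± SEM of three independent experiments, compared by one-way ANOVA.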

Measured: Activity

CC(=O)N[C@H]1[C@H](O[C@H]2[C@@H](O)[C@@H](CO)O[C@H](O[C@@H]3[C@H](O)[C@@H](O)[C@H](O[C@H]4[C@H](O)[C@@H](O)[C@H](OCCCCCN)O[C@@H]4CO)O[C@@H]3CO)[C@@H]2O)O[C@H](CO)[C@H](O)[C@@H]1O[C@@H]1O[C@H](CO)[C@H](O)[C@H](O)[C@H]1O[C@@H]1O[C@@H](C)[C@@H](O)[C@@H](O)[C@@H]1O
not listed: MCF7
active: all other assays above

C[C@@H]1O[C@@H](O[C@H]2[C@H](O[C@H]3[C@@H](O)[C@@H](CO)O[C@@H](O[C@H]4[C@@H](O)[C@@H](CO)O[C@H](O[C@@H]5[C@H](O)[C@@H](O)[C@H](O[C@H]6[C@H](O)[C@@H](O)[C@H](OCCCCCN)O[C@@H]6CO)O[C@@H]5CO)[C@@H]4O)[C@@H]3NC(=O)C(F)(F)F)O[C@H](CO)[C@H](O)[C@@H]2O)[C@@H](O)[C@H](O)[C@@H]1O
active: all assays above

C[C@@H]1O[C@@H](O[C@H]2[C@H](O[C@H]3[C@@H](O)[C@@H](CO)O[C@@H](O[C@H]4[C@@H](O)[C@@H](CO)O[C@H](O[C@@H]5[C@H](O)[C@@H](O)[C@H](O[C@H]6[C@H](O)[C@@H](O)[C@H](OCCCCCN)O[C@@H]6CO)O[C@@H]5CO)[C@@H]4O)[C@@H]3NC(=O)C(F)F)O[C@H](CO)[C@H](O)[C@@H]2O)[C@@H](O)[C@H](O)[C@@H]1O
active: all assays above
